Values after ≈ are worked out from the molar mass of the structure shown. Active and inactive are the calls of the source. The rule behind the calls is not given here.
system: not listed separately; assay: Chemical stability in pH 7.4 PBS/Cdx buffer assessed as parent compound remaining at 10 uM incubated for 24 hrs by RP-HPLC method; assay type: physicochemical; conditions: read-out: Stability
Summary of the method: (§1)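 Compound diluted from DMSO stock to 10 μM final (1% DMSO) in PBS pH 7.4, or in PBS with 10% w/w (2-hydroxypropyl)-β-cyclodextrin. Sampled at t0, 2, 4, 6 and 24 h and injected directly onto RP-HPLC. Percent remaining relative to t0 from peak area.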

| Compound | remaining at 24 h, 10 µM |
| --- | --- |
| COc1cc(C2CC(c3ccc(Cl)cc3)=NN2)ccc1O (stereo unspecified) | 98% |
| Cl.NCCOc1cc(/C=C/C(=O)c2ccc(Cl)cc2)ccc1O | 100% |
| COc1cc(/C=C/C(=O)c2ccc(I)cc2)ccc1O | 100% |
| COc1cc(/C=C2\COc3cc(Cl)ccc3C2=O)ccc1O | 100% |
| COc1cc(/C=C2\Oc3cc(Cl)ccc3C2=O)ccc1O | 100% |

system: Mus musculus; assay: Inhibition of eosinophil infiltration in Balb/c mouse model of 8 day model of allergic eosinophilic airway inflammation at 300 nmol/kg dosed intranasally 2 hrs before ovalbumin challenge by hemocytometry; assay type: functional; conditions: not given
Summary of the method: (§2)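 OVA/alum-sensitized Balb/c mice challenged intranasally with OVA on days 5–7. Compounds at 300 nmol/kg in 10% PBS/Cdx given intranasally 2 h before each challenge. BAL 24 h after the last challenge; eosinophils, neutrophils and lymphocytes counted by hemocytometer and differential cytospin; n=6/group.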

| Compound | inhibition |
| --- | --- |
| Cl.NCCOc1cc(/C=C/C(=O)c2ccc(Cl)cc2)ccc1O | inactive |
| COc1cc(/C=C2\COc3cc(Cl)ccc3C2=O)ccc1O | inactive |
| COc1cc(/C=C2\Oc3cc(Cl)ccc3C2=O)ccc1O | inactive |

same assay, conditions: inhaled or nasal

| Compound | inhibition in vivo at 0.3 µmol/kg |
| --- | --- |
| COc1cc(C2CC(c3ccc(Cl)cc3)=NN2)ccc1O (stereo unspecified) | 39% |
| COc1cc(/C=C/C(=O)c2ccc(I)cc2)ccc1O | 36% |

biological target: T1, Stromal cell-derived factor 1 (Homo sapiens, UniProt P48061); assay: Binding affinity to Texas Red-labelled CXCL12 (unknown origin) assessed as inhibition of CXCL12-Texas Red binding to EGFP-labeled human CXCR4 expressed in HEK293 cell membranes at 30 uM pre-incubated for 1 hr by FRET-based binding assay; conditions: not given
Summary of the method: (§3)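 HEK-293 cells stably expressing human EGFP-CXCR4, 10⁶ cells/ml in HEPES buffer pH 7.4 with 0.1% BSA, 21 °C. CXCL12-Texas Red (100 nM) was preincubated 1 h at room temperature with compound or DMSO, then added at t=150 s. FRET read as loss of EGFP emission at 510 nm (excitation 470 nm) up to equilibrium. Ki from dose-response curves.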

T1 sequence (P48061 whole entry): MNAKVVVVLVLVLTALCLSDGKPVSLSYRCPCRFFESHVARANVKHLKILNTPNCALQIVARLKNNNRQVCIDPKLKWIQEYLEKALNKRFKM

| Compound | inhibition |
| --- | --- |
| COc1cc(/C=C/C(=O)c2ccc3ccccc3c2)ccc1O | 5% |
| COc1cc(/C=C/C(=O)c2ccc(S(=O)(=O)O)cc2)ccc1O | 6% |
| COc1cc(/C=C/C(=O)c2ccc([N+](=O)[O-])cc2)ccc1O | 30% |
| COc1cc(/C=C/C(=O)c2cccc(Cl)c2)ccc1O | 25% |

biological target: T1, Stromal cell-derived factor 1; assay: Binding affinity to Texas Red-labelled CXCL12 (unknown origin) assessed as inhibition of CXCL12-Texas Red binding to EGFP-labeled human CXCR4 expressed in HEK293 cell membranes at 5 uM pre-incubated for 1 hr by FRET-based binding assay; conditions: not given; summary of the method: as §3

| Compound | inhibition |
| --- | --- |
| CCOc1cc(/C=C/C(=O)c2ccc(Cl)cc2)ccc1O | 52% |
| COc1cc(-c2cc(-c3ccc(Cl)cc3)ncn2)ccc1O | 30% |

system: not listed separately; assay: Chemical stability in pH 7.4 PBS buffer assessed as parent compound remaining at 10 uM incubated for 24 hrs by RP-HPLC method; assay type: physicochemical; conditions: read-out: Stability; summary of the method: as §1

| Compound | remaining at 24 h, 10 µM |
| --- | --- |
| COc1cc(C2CC(c3ccc(Cl)cc3)=NN2)ccc1O (stereo unspecified) | 78% |
| Cl.NCCOc1cc(/C=C/C(=O)c2ccc(Cl)cc2)ccc1O | 100% |
| COc1cc(/C=C/C(=O)c2ccc(I)cc2)ccc1O | 100% |
| COc1cc(/C=C2\COc3cc(Cl)ccc3C2=O)ccc1O | 100% |
| COc1cc(/C=C2\Oc3cc(Cl)ccc3C2=O)ccc1O | 100% |

system: Mus musculus; assay: Inhibition of macrophages infiltration in Balb/c mouse model of 8 day model of allergic eosinophilic airway inflammation at 300 nmol/kg dosed intranasally 2 hrs before ovalbumin challenge by hemocytometry; assay type: functional, organism-based; conditions: not given

| Compound | inhibition |
| --- | --- |
| COCOc1ccc(/C=C/C(=O)c2ccc(Cl)cc2O)cc1OC | inactive |
| COc1cc(C2CC(c3ccc(Cl)cc3)=NN2)ccc1O (stereo unspecified) | inactive |
| Cl.NCCOCCOc1cc(/C=C2\Cc3cc(Cl)ccc3C2=O)ccc1O | inactive |
| Cl.NCCOc1cc(/C=C/C(=O)c2ccc(Cl)cc2)ccc1O | inactive |
| COc1cc(/C=C/C(=O)c2ccc(I)cc2)ccc1O | inactive |

system: not listed separately; assay: Kinetic solubility in pH 7.4 HEPES-BSA buffer at 5 uM incubated for 24 hrs at 20 degC by HPLC method; assay type: physicochemical; conditions: read-out: Kinetic_solubility
Summary of the method: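 Compound added from 10 mM DMSO stock to 5 μM in pH 7.4 HEPES-BSA buffer (1 g/L BSA), shaken 24 h at 20 °C. After centrifugation, supernatant concentration measured by HPLC against 5 and 10 μM standards.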

| Compound | solubility kinetic at 24 h, 5 µM |
| --- | --- |
| COc1cc(/C=C2\Cc3cc(Cl)ccc3C2=O)ccc1O | 0.88 µM (≈ 0.265 µg/mL) |
| COc1cc(/C(C)=C/C(=O)c2ccc(Cl)cc2)ccc1O | 2.6 µM (≈ 0.787 µg/mL) |
| COc1cc(/C=C/C(=O)c2ccccc2)ccc1O | > 5 µM |
| COc1cc(/C=C/C(=O)c2ccc3ccccc3c2)ccc1O | 0.95 µM (≈ 0.289 µg/mL) |
| COc1cc(/C=C(\C)C(=O)c2ccc(Cl)cc2)ccc1O | > 5 µM |
| COc1cc(/C=C/C(=O)c2ccc(C)cc2)ccc1O | > 5 µM |
| COc1cc(-c2cc(-c3ccc(Cl)cc3)nc(N)n2)ccc1O | > 5 µM |
| O=C(/C=C/c1ccc(O)c(C(=O)O)c1)c1ccc(Cl)cc1 | > 5 µM |
| COc1cc(/C=C/C(=O)c2ccc(C(F)(F)F)cc2)ccc1O | > 5 µM |
| COc1cc(C2CC(c3ccc(Cl)cc3)=NN2)ccc1O (stereo unspecified) | > 5 µM |
| COc1cc(-c2cc(-c3ccc(Cl)cc3)nc(C)n2)ccc1O | > 5 µM |
| COc1cc(C2CC(c3ccc(Cl)cc3)=NN2C(C)=O)ccc1O (stereo unspecified) | > 5 µM |
| CCOc1cc(/C=C/C(=O)c2ccc(Cl)cc2)ccc1O | 4.72 µM (≈ 1.43 µg/mL) |
| COc1cc(/C=C/C(=O)c2ccc(Br)cc2)ccc1O | > 5 µM |
| Cl.NCCOCCOc1cc(/C=C2\Cc3cc(Cl)ccc3C2=O)ccc1O | > 5 µM |
| COc1cc(-c2cc(-c3ccc(Cl)cc3)ncn2)ccc1O | 4.29 µM (≈ 1.34 µg/mL) |
| COc1cc(/C=C/C(=O)c2ccc(Cl)cc2F)ccc1O | > 5 µM |
| COc1ccc(C(=O)/C=C/c2ccc(O)c(OC)c2)cc1 | > 5 µM |
| Cl.NCCOc1cc(/C=C/C(=O)c2ccc(Cl)cc2)ccc1O | > 5 µM |
| COc1cc(/C=C/C(=O)c2ccc(I)cc2)ccc1O | > 5 µM |
| COc1cc(/C=C2\COc3cc(Cl)ccc3C2=O)ccc1O | > 5 µM |
| COc1cc(/C=C/C(=O)c2ccc(S(=O)(=O)O)cc2)ccc1O | > 5 µM |
| COc1cc(/C=C/C(=O)c2ccc([N+](=O)[O-])cc2)ccc1O | > 5 µM |
| COc1cc(/C=C2\Oc3cc(Cl)ccc3C2=O)ccc1O | > 5 µM |
| COc1cc(/C=C/C(=O)c2cccc(Cl)c2)ccc1O | > 5 µM |

system: not listed separately; assay: Thermodynamic solubility in pH 7.4 PBS/Cdx buffer incubated for 24 hrs at 22 degC by HPLC method; assay type: physicochemical; conditions: read-out: Therm_solubility
Summary of the method: (§4)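 Powder dissolved to saturation in pH 7.4 PBS (100 mM sodium phosphate, 150 mM NaCl), or in PBS with 10% Cdx, and shaken 24 h. After centrifugation, supernatant quantified by HPLC against a per-compound calibration line prepared from the DMSO stock.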

| Compound | solubility thermodynamic at 24 h |
| --- | --- |
| COc1cc(C2CC(c3ccc(Cl)cc3)=NN2)ccc1O (stereo unspecified) | > 3000 µM |
| Cl.NCCOc1cc(/C=C/C(=O)c2ccc(Cl)cc2)ccc1O | > 5000 µM |
| COc1cc(/C=C/C(=O)c2ccc(I)cc2)ccc1O | 319 µM (≈ 121 µg/mL) |
| COc1cc(/C=C2\COc3cc(Cl)ccc3C2=O)ccc1O | 933 µM (≈ 296 µg/mL) |
| COc1cc(/C=C2\Oc3cc(Cl)ccc3C2=O)ccc1O | 330 µM (≈ 99.9 µg/mL) |

system: not listed separately; assay: Thermodynamic solubility in pH 7.4 PBS buffer incubated for 24 hrs at 22 degC by HPLC method; assay type: physicochemical; conditions: read-out: Therm_solubility; summary of the method: as §4

| Compound | solubility thermodynamic at 24 h |
| --- | --- |
| COc1cc(C2CC(c3ccc(Cl)cc3)=NN2)ccc1O (stereo unspecified) | 34.6 µM (≈ 10.5 µg/mL) |
| Cl.NCCOc1cc(/C=C/C(=O)c2ccc(Cl)cc2)ccc1O | 4.2 µM |
| COc1cc(/C=C/C(=O)c2ccc(I)cc2)ccc1O | 1.2 µM (≈ 0.456 µg/mL) |
| COc1cc(/C=C2\COc3cc(Cl)ccc3C2=O)ccc1O | 0.5 µM (≈ 0.158 µg/mL) |
| COc1cc(/C=C2\Oc3cc(Cl)ccc3C2=O)ccc1O | 1.9 µM (≈ 0.575 µg/mL) |

biological target: T1, Stromal cell-derived factor 1; assay: Binding affinity to Texas Red-labelled CXCL12 (unknown origin) assessed as inhibition of CXCL12-Texas Red binding to EGFP-labeled human CXCR4 expressed in HEK293 cell membranes at 10 uM pre-incubated for 1 hr by FRET-based binding assay; conditions: not given
Summary of the method: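 FRET binding assay in EGFP-CXCR4 HEK-293 cells. Compound at 10 μM preincubated with CXCL12 before addition to the cells; binding read as EGFP emission at 510 nm after CXCL12-Texas Red addition. T134 (20 μM) used as control.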

| Compound | inhibition |
| --- | --- |
| COc1cc(/C=C/C(=O)c2ccccc2)ccc1O | inactive |

biological target: T1, Stromal cell-derived factor 1; assay: Binding affinity to Texas Red-labelled CXCL12 (unknown origin) assessed as inhibition of CXCL12-Texas Red binding to EGFP-labeled human CXCR4 expressed in HEK293 cell membranes pre-incubated for 1 hr by FRET-based binding assay; conditions: not given; summary of the method: as §3

| Compound | Ki |
| --- | --- |
| COc1cc(/C=C2\Cc3cc(Cl)ccc3C2=O)ccc1O | 107 nM |
| COc1cc(/C(C)=C/C(=O)c2ccc(Cl)cc2)ccc1O | > 10000 nM |
| COc1cc(/C=C/C(=O)c2ccccc2)ccc1O | > 10000 nM |
| COc1cc(/C=C(\C)C(=O)c2ccc(Cl)cc2)ccc1O | > 5000 nM |
| COc1cc(/C=C/C(=O)c2ccc(C)cc2)ccc1O | 285 nM |
| COc1cc(-c2cc(-c3ccc(Cl)cc3)nc(N)n2)ccc1O | > 10000 nM |
| O=C(/C=C/c1ccc(O)c(C(=O)O)c1)c1ccc(Cl)cc1 | > 10000 nM |
| COc1cc(/C=C/C(=O)c2ccc(C(F)(F)F)cc2)ccc1O | 1070 nM |
| COc1cc(C2CC(c3ccc(Cl)cc3)=NN2)ccc1O (stereo unspecified) | 107 nM |
| COc1cc(-c2cc(-c3ccc(Cl)cc3)nc(C)n2)ccc1O | 1680 nM |
| COc1cc(C2CC(c3ccc(Cl)cc3)=NN2C(C)=O)ccc1O (stereo unspecified) | > 10000 nM |
| COc1cc(/C=C/C(=O)c2ccc(Br)cc2)ccc1O | 44 nM |
| Cl.NCCOCCOc1cc(/C=C2\Cc3cc(Cl)ccc3C2=O)ccc1O | 496 nM |
| COc1cc(/C=C/C(=O)c2ccc(Cl)cc2F)ccc1O | 107 nM |
| COc1ccc(C(=O)/C=C/c2ccc(O)c(OC)c2)cc1 | 1780 nM |
| Cl.NCCOc1cc(/C=C/C(=O)c2ccc(Cl)cc2)ccc1O | 357 nM |
| COc1cc(/C=C/C(=O)c2ccc(I)cc2)ccc1O | 107 nM |
| COc1cc(/C=C2\COc3cc(Cl)ccc3C2=O)ccc1O | 357 nM |
| COc1cc(/C=C2\Oc3cc(Cl)ccc3C2=O)ccc1O | 203 nM |

system: Mus musculus; assay: Inhibition of lymphocytes infiltration in Balb/c mouse model of 8 day model of allergic eosinophilic airway inflammation at 300 nmol/kg dosed intranasally 2 hrs before ovalbumin challenge by hemocytometry; assay type: functional, organism-based; conditions: not given; summary of the method: as §2

| Compound | inhibition |
| --- | --- |
| COCOc1ccc(/C=C/C(=O)c2ccc(Cl)cc2O)cc1OC | inactive |
| COc1cc(C2CC(c3ccc(Cl)cc3)=NN2)ccc1O (stereo unspecified) | inactive |
| Cl.NCCOCCOc1cc(/C=C2\Cc3cc(Cl)ccc3C2=O)ccc1O | inactive |
| Cl.NCCOc1cc(/C=C/C(=O)c2ccc(Cl)cc2)ccc1O | inactive |
| COc1cc(/C=C/C(=O)c2ccc(I)cc2)ccc1O | inactive |

— ChEMBL document CHEMBL4145692, “Discovery of a Locally and Orally Active CXCL12 Neutraligand (LIT-927) with Anti-inflammatory Effect in a Murine Model of Allergic Airway Hypereosinophilia” (J Med Chem, 2018)
